# This is a sample that favours compounds with a hit; in the whole collection about 6.4% have one here.
# WT yeast gro inh = growth inhibition of WT yeast, mitochondrial fusion screen; mitochondrial fusion phenotypic screen, WT strain; inhibition, % at 10 µM; 190,000 compounds, 2.1% hits; in the data active means inhibition above about 58%; tested in S. cerevisiae
# Tb MetRS inh = Trypanosoma brucei MetRS inhibition; 360,000 compounds, 0.4% hits; inhibition, % at 11.9 µM; purified T. brucei MetRS, ATP depletion, Kinase-Glo luminescence; AID 624268;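 active means inhibition above a per-plate cutoff of the control wells' mean inhibition plus 3 SD, cut at about 5.5% in these data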;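 further: 0% = DMSO wells median and 100% = median of wells with control inhibitor compound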
#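 Material – parasite MetRS enzyme · Medium – HEPES-MgCl2-KCl buffer plus DTT, spermine, BSA, pyrophosphatase · Reagent – ATP, methionine and E. coli bulk tRNA substrates · Times – 15 min enzyme-compound preincubation, 2 h reaction, 10 min detection, 25 °C · Measured by – luminescence of leftover ATP · Evaluation – percent inhibition relative to median high and low control wells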
# MPTP inh = permeability transition pore inhibition; isolated mouse mitochondria, Ca2+ swelling absorbance, 30 min; inhibition, % at 10 µM; 360,000 compounds, 1.4% hits; AID 602449;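 active means inhibition of 50% or more, scaled per plate between neutral and stimulator controls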;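 further: 0% = DMSO wells given calcium and 100% = 1 mM EGTA wells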
# EBV gp42 block = inhibitors of Epstein-Barr virus glycoprotein 42; Q1HVG2; Fluorescence polarization binding assay, mP read-out; inhibition, % (tested at 21.74 µM); 220,000 compounds, 0.42% hits; in the data active means inhibition above about 50%
# Target sequence (Q1HVG2 whole entry, looked up): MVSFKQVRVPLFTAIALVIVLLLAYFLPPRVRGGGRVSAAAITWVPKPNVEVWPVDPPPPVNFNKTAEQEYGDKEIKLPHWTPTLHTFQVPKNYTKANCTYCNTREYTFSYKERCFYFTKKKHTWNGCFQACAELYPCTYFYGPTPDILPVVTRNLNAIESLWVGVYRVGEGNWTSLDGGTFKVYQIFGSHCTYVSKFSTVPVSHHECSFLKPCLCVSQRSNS
# GRIN3A LBD mod = modulators (binders) of human NR3A ligand-binding domain; NR3A LBD differential scanning fluorimetry, Tm shift; 0% = protein alone, 100% = glycine-bound protein; Tm shift relative to glycine control, % at 25 µM; 340,000 compounds, 2.5% hits; AID 1259313;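 active means melting temperature shift of at least 10% of the positive control shift, at one fixed dose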
# CHOP inhibitor = inhibitors of CHOP induction in ER stress response | CHO-K1 CHOP-promoter luciferase, tunicamycin-induced, 15-18 h | 220,000 compounds, 3.8% hits | inhibition, % at 10 µM;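 active means compounds that reduced the stress-induced luciferase reporter signal by more than about 70% of percent inhibition, limit read from the data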;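 further: 0% = tunicamycin plus vehicle and 100% = wells without tunicamycin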
# Numbers without * were called inactive; nt = no result given.
SMILES,WT yeast gro inh,Tb MetRS inh,MPTP inh,EBV gp42 block,GRIN3A LBD mod,CHOP inhibitor
COc1ccc(C2=CCCCCC2)c(OC)c1OC,nt,0,-1,nt,0,nt
COc1ccccc1/C=C/C(=O)/C=C/c1ccccc1O,nt,0,-1,-4,1,101*
COCCC(=O)N1CCC(Oc2ccc(C(=O)N3C[C@H]4CC[C@H]3C4)cc2)CC1,nt,0,-1,nt,1,nt
Cc1cc(C)c(S(C)(=O)=O)c(S(=O)c2ccc(Cl)cc2)n1 (configuration not stated),-21,0,-4,-12,0,-11
O=C(NCCc1c[nH]c2ccccc12)c1ccc2c(c1)OCO2,nt,-1,1,nt,22*,nt
CCOC(=O)c1c(NC(NC(=O)C(C)C)C(Cl)(Cl)Cl)sc2c1CCC2 (configuration not stated),66*,0,5,-6,3,53
COc1ccc(CN(C)C(=O)COC(=O)c2cc([N+](=O)[O-])ccc2N2CCCC2)c(OC)c1OC,nt,0,0,nt,4,nt
CCc1n[nH]c(=S)n1/N=C/c1cc(Br)c(O)c(OC)c1,nt,0,1,-11,2,4
CCC(=NCc1ccc(Cl)c(Cl)c1)c1nc(-c2ccco2)oc1O,67*,-1,12,5,-1,-4
O=C(CSc1nnc2c(n1)[nH]c1ccc(F)cc12)NC1CC1,nt,0,-1,nt,1,nt
O=C1COc2ccc(C(=O)COC(=O)c3ccc4ccccc4n3)cc2N1,-2,0,3,-18,0,-15
Cc1cc(C)c(C#N)c(SCC(=O)OC2CCCCC2)n1,5,-1,0,5,0,77*
Oc1ccc(/C=N/NC(=S)NCc2ccco2)cc1,-22,0,-3,-6,-6,2
CCC(=NCCc1c(C)[nH]c2ccccc12)C1=C(O)CC(c2ccccc2)CC1=O (configuration not stated),15,-1,4,-1,16*,34
CCNC(=S)N(Cc1ccc2c(c1)OCO2)C1CC(=O)N(c2ccc(F)cc2)C1=O (configuration not stated),-2,-1,-1,-12,-1,73*
COc1ccc(OCC(O)CNC(=O)c2ccc(Br)cc2)cc1 (configuration not stated),1,1,2,-3,-28,13
CC1CCN(CC(=O)N2c3ccccc3CC2C)CC1 (configuration not stated),-2,0,1,-20,0,0
Cc1cccc(CSc2nc3ccccc3c(=O)n2C)c1,nt,0,8,nt,-3,nt
O=C(N/N=C/c1ccc(-c2cccc(C(F)(F)F)c2)o1)c1cccc(F)c1,66,-1,13,-5,11*,26
CCOc1ccc(N=C2Sc3nc4ccc(C)cc4cc3CN2CCOC)cc1,27,0,-1,4,-1,17
O=C(CN1C(=O)NC2(CCCc3ccccc32)C1=O)N1CCN(c2cccc(C(F)(F)F)c2)CC1 (configuration not stated),nt,0,1,nt,1,nt
COC(=O)c1ccc2nc(-c3cccc(N)c3)cn2c1,19,0,2,-4,-5,80*
O=C(Nc1ncc(S(=O)(=O)c2ccc([N+](=O)[O-])cc2)s1)c1ccccc1F,nt,0,49,-3,-2,15
CCOC(=O)c1c(NC(=O)C2COc3ccccc3O2)sc2c1CCN(Cc1ccccc1)C2 (configuration not stated),21,-1,2,-8,0,14
Cc1cc(C(=O)Nc2ccc(S(=O)(=O)Nc3onc(C)c3C)cc2)c(C)o1,4,-1,-3,-13,-1,8
SMILES,WT yeast gro inh,Tb MetRS inh,MPTP inh,EBV gp42 block,GRIN3A LBD mod,CHOP inhibitor
COc1ccc2cnn(CCOc3cc(C)ccc3C(C)C)c(=O)c2c1OC,71*,-1,1,-6,-2,46
O=c1nc(Nc2ccccc2)sc2ccc([N+](=O)[O-])cc12,10,-1,0,-13,20*,-13
C[C@H](CO)N1C[C@H](C)[C@@H](CN(C)C(=O)Nc2ccc3c(c2)OCO3)Oc2c(NC(=O)Nc3ccc(C(F)(F)F)cc3)cccc2C1=O,nt,0,0,nt,21*,nt
Nc1ccc2nc(SCc3ccc([N+](=O)[O-])cc3)sc2c1,-11,-1,0,7,-3,25
Cc1sc2ncnc(N(C)CCc3ccccn3)c2c1C,nt,0,-2,-12,0,14
COc1cc(/C=N\NC(=O)c2ccc(-c3ccccc3)cc2)cc(OC)c1OC(C)=O,nt,-1,0,nt,-8,nt
Cc1nc2cc(NC(=O)c3ccc(Br)s3)ccc2s1,nt,0,0,nt,25*,nt
COc1cccc2c(=O)cc(C)n(CC(=O)Nc3ccc(C)c(C)c3)c12,-2,0,4,-7,-2,9
CN(C)c1ccc(/C=C/c2c([N+](=O)[O-])c(=O)n(C)c(=O)n2C)cc1,nt,1,1,nt,2,nt
COc1ccc2[nH]c(=O)c(CNc3cccc(C)c3)cc2c1,-9,0,-2,-2,-2,73*
O=C(Nc1cccnc1)c1cc(-c2cc(Cl)ccc2O)n[nH]1,nt,1,46,-9,32*,-12
CC(Nc1ccc(Br)cc1)C(=O)N/N=C/c1ccccc1OCc1ccccc1 (configuration not stated),21,-2,14,12,1,92*
O=C(c1cc2cc3ccc(Cl)cc3nc2o1)N1CCN(Cc2ccc3c(c2)OCO3)CC1,nt,1,0,nt,1,nt
O=C(Nc1ccc2nc(-c3ccco3)[nH]c2c1)c1ccco1,-11,-1,-2,0,-2,-7
COc1ccc(C)cc1S(=O)(=O)NCC(c1cccnc1)N1CCc2ccccc2C1 (configuration not stated),nt,-1,1,nt,0,nt
CC1CN(c2ccc([N+](=O)[O-])cc2Cl)CCN1S(C)(=O)=O (configuration not stated),nt,0,0,-19,1,0
CC(OC(=O)c1ccccc1Br)C(=O)Nc1nc(-c2cccc([N+](=O)[O-])c2)cs1 (configuration not stated),15,0,-6,-21,0,9
Clc1ccc(N2CCN(c3ccnc(Cl)n3)CC2)cc1,nt,0,5,nt,14*,nt
COc1ccc2c(c1)-c1ccccc1S(=O)(=O)N(C)C2,nt,-1,-1,nt,-2,nt
COC(=O)c1ccc2nc(-c3ccc(S(C)(=O)=O)cc3)cn2c1,-5,0,0,-2,-1,-31
Cc1ccc(C(=O)c2oc3ccccc3c2NC(=O)c2cc(-c3cc(C)ccc3O)n[nH]2)cc1,nt,0,6,-11,22*,71*
O=C(Nc1cccc2nsnc12)c1cccnc1Cl,-7,0,0,-21,2,22
O=C(CSc1nc2ccccc2n1CCc1ccccc1)c1ccc(O)c(O)c1,19,0,5,72*,3,23
O=C(CCN1C(=O)/C(=C/c2cccs2)SC1=S)Nc1ccc(O)cc1,nt,0,3,nt,22*,nt
CC(=O)c1c(C)[nH]c(C(=O)CSc2nnc(-c3ccc(Cl)cc3)n2CC2CCCO2)c1C (configuration not stated),70*,-1,-1,0,0,-30

# High-throughput results: PubChem BioAssay, several laboratories
